The values that follow come from ChEMBL document CHEMBL1157011, “8-Sulfonyl-substituted tetrahydro-1H-pyrido[4,3-b]indoles as 5-HT6 receptor antagonists” (Eur J Med Chem, 2010).

Experiment [1] deals with T1, 5-hydroxytryptamine receptor 6 (Homo sapiens, UniProt P50406). The experiment can be described thus: Binding affinity to human recombinant 5HT6 receptor.
The target of experiment [2] is 5-hydroxytryptamine receptor 6 (Rattus norvegicus, UniProt P31388). Nature of the experiment: Binding affinity to rat recombinant 5HT6 receptor.
For experiment [3], the target named is T1, 5-hydroxytryptamine receptor 6. Nature of the experiment: Antagonist activity at human recombinant 5HT6 receptor expressed in HEK293 cells assessed as inhibition of serotonin-induced cAMP production by LANCE assay relative to serotonin. Format: functional, cell-based. Put shortly: (§1)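 HEK-293 cells with a tetracycline-inducible (T-Rex) human 5-HT6 receptor, grown in DMEM/10% FBS with blasticidin S and zeocin and induced with tetracycline the day before. Medium was swapped for HBSS with 1 mM MgCl2, 1 mM CaCl2, IBMX and 5 mM HEPES, pH 7.4. Compounds (0.1% DMSO) were added 15 min at RT, then 10 nM serotonin for 30 min. cAMP read by LANCE; 2 independent experiments in duplicate.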
Background: cAMP levels reflect the balance of adenylyl cyclase and phosphodiesterase activity.

The target in experiment [4] is T2, 5-hydroxytryptamine receptor 1A (Homo sapiens, UniProt P08908).
T2 sequence (P08908 whole entry): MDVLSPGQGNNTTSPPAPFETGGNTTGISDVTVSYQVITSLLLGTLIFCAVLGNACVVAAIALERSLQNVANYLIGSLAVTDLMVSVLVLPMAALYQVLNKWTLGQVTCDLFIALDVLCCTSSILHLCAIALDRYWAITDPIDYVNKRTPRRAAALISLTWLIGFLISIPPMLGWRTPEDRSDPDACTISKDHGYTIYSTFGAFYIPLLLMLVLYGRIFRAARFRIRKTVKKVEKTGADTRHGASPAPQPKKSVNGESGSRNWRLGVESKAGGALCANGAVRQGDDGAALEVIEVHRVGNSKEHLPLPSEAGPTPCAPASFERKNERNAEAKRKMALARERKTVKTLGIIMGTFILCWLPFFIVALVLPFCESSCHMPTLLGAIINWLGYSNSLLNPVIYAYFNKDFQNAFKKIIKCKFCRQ
The experiment can be described thus: Binding affinity to 5HT1A receptor by radioligand displacement assay. For orientation: Loss of bound radioactivity is the signal in a displacement assay; it reports binding, not function.

In experiment [5] the target is T3, 5-hydroxytryptamine receptor 2C (Homo sapiens, UniProt P28335).
T3 sequence (P28335 whole entry): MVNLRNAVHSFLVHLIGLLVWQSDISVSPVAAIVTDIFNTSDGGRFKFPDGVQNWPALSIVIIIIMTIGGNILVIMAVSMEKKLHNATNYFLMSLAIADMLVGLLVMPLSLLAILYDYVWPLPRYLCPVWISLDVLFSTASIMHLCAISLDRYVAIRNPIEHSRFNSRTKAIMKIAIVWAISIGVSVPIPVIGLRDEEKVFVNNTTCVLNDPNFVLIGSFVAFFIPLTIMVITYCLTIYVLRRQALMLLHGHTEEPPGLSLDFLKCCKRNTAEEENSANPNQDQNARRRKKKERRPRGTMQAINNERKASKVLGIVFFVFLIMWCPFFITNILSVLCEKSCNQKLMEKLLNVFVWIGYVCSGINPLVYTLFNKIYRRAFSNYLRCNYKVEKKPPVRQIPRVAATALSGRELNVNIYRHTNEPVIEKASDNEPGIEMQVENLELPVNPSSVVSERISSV
Nature of the experiment: Binding affinity to 5HT2C receptor by radioligand displacement assay. Put shortly:
(§2)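 Competitive displacement of the corresponding radioligand, run by an outside contract lab under its internal protocols. Data from one representative experiment in duplicate.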

In experiment [6] the target is T1, 5-hydroxytryptamine receptor 6. The experiment can be described thus: Binding affinity to human recombinant 5HT6 receptor by radioligand displacement assay. Put shortly:
as §2

Experiment [7] has as its target 5-hydroxytryptamine receptor 7 (Homo sapiens, UniProt P34969). The experiment can be described thus: Binding affinity to 5HT7 receptor by radioligand displacement assay. In short, it runs like this:
as §2

Experiment [8] addresses T1, 5-hydroxytryptamine receptor 6. Nature of the experiment: Antagonist activity at human recombinant 5HT6 receptor expressed in HEK293 cells assessed as inhibition of serotonin-induced cAMP production by LANCE assay. Format: functional, cell-based. As to conditions: read-out: IC50. In short, it runs like this:
as §1

The structures appear in SMILES notation. A value given as a limit tells only on which side of the number the result lay.

T1 sequence (P50406 whole entry): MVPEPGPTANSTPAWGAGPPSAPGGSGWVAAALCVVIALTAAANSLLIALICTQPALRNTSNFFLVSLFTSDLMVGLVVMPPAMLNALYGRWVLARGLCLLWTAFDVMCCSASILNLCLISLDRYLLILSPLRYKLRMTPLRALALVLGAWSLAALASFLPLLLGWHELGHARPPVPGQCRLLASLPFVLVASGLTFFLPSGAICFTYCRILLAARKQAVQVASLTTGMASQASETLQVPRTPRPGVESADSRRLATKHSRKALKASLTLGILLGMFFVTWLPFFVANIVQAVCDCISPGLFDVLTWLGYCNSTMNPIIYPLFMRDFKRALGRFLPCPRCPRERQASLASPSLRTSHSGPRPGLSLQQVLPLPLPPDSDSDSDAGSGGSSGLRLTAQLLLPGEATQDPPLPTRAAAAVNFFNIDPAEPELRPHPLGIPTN
5-hydroxytryptamine receptor 6 (Rattus norvegicus, UniProt P31388), sequence (P31388 whole entry): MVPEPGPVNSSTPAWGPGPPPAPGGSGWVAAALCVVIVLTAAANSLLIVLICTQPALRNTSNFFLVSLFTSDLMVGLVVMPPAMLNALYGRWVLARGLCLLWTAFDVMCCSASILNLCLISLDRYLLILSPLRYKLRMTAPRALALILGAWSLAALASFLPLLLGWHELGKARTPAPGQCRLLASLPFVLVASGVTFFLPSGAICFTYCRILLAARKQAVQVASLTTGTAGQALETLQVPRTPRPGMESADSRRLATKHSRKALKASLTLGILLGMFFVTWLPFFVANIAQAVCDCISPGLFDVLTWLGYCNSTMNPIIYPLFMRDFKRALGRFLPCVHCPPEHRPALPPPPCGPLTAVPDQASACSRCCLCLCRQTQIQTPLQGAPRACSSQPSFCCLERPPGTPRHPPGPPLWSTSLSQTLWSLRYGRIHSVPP
5-hydroxytryptamine receptor 7, sequence (P34969 whole entry): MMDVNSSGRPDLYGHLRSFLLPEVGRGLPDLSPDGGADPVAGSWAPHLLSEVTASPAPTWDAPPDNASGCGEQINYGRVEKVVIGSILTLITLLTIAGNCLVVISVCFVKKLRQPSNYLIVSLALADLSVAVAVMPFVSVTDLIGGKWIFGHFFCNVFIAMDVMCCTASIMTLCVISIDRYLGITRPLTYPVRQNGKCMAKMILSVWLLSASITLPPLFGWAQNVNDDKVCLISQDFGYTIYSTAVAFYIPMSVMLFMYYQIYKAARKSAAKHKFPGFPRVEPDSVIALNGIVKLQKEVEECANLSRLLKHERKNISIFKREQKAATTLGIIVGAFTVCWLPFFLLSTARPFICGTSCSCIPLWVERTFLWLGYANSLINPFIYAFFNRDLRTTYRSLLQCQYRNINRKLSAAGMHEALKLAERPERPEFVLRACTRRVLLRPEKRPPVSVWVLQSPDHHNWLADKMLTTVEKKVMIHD

What is called Ki is the equilibrium dissociation constant of an inhibitor or competing ligand from its target. Regarding `Cc1ccc2c(c1)c1c(n2CCc2ccc(C)nc2)CCN(C)C1` [LATREPIRDINE], the Ki in experiment [1] was 26 nM; in experiment [2], 119 nM; in experiment [4] it was greater than 100 nM; in experiment [5], 76 nM; in experiment [6], 34 nM; in experiment [7] it was 8 nM. Also, in experiment [3], the Imax was found to be 100%.

A word on the IC50: it is the concentration that gives 50% inhibition. Turning to `Cc1ccc(S(=O)(=O)n2c3c(c4cc(S(=O)(=O)c5ccccc5)ccc42)CN(C)CC3)cc1`, the half-inhibitory concentration (IC50) in experiment [8] was determined as 28000 nM. In experiment [3], the Imax was determined as 100%.

Turning to `CN1CCc2[nH]c3ccc(S(=O)(=O)c4cccnc4)cc3c2C1`, in experiment [8], the IC50 was 3400 nM. Also, in experiment [3], the Imax came to 100%.

For the compound `CN1CCc2[nH]c3ccc(S(=O)(=O)N(C)C)cc3c2C1`, the IC50 in experiment [8] turned out to be 26000 nM. Further, the Imax in experiment [3] turned out to be 100%.

As to `CN1CCc2c(c3cc(S(=O)(=O)c4ccccc4)ccc3n2CCc2ccccn2)C1`, in experiment [3], the Imax was found to be 100%.

Take `CN1CCc2[nH]c3ccc(S(=O)(=O)c4cccc(F)c4)cc3c2C1`: in experiment [3], the Imax was 100%.
